Active and inactive are the calls of the source. No cut-off for these calls is given here.
Assays:
[1] = biological target: T1, Histone deacetylase (Homo sapiens) (UniProt Q13547+O15379+Q9UBN7+Q92769+Q9UQL6+Q8WUI4+Q9BY41+Q96DB2+P56524+Q9UKV0+Q969S8); assay: Inhibition of HDAC in human HeLa cell nuclear extracts at 100 uM relative to control; format: subcellular; settings: Nucleus
Summary of the method: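 Total HDAC activity measured with HeLa nuclear extract as enzyme source; single dose of 100 µM run in duplicate.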

NAMALVA [2] = assay: Cytotoxicity against human NAMALVA cells assessed as reduction in cell viability measured after 72 hrs by MTT assay; format: functional, cell-based
Homo sapiens = organism: Homo sapiens; assay: Selectivity index, ratio of IC50 for inhibition of recombinant human full-length C-terminal FLAG/His-tagged HDAC1 (1 to 482 residues) expressed in baculovirus infected Sf9 insect cells to IC50 for inhibition of recombinant human full-length N-terminal GST-tagged HDAC6 (1 to 1215 residues) expressed in baculovirus infected Sf9 insect cells
[3] = biological target: T2, Protein deacetylase HDAC6 (Homo sapiens, UniProt Q9UBN7); assay: Inhibition of recombinant human full-length N-terminal GST-tagged HDAC6 (1 to 1215 residues) expressed in baculovirus infected Sf9 insect cells using RHKK(Ac)AMC as substrate preincubated for 5 to 10 mins followed by substrate addition and measured after 2 hrs by fluorescence assay
T2 sequence (Q9UBN7 whole entry): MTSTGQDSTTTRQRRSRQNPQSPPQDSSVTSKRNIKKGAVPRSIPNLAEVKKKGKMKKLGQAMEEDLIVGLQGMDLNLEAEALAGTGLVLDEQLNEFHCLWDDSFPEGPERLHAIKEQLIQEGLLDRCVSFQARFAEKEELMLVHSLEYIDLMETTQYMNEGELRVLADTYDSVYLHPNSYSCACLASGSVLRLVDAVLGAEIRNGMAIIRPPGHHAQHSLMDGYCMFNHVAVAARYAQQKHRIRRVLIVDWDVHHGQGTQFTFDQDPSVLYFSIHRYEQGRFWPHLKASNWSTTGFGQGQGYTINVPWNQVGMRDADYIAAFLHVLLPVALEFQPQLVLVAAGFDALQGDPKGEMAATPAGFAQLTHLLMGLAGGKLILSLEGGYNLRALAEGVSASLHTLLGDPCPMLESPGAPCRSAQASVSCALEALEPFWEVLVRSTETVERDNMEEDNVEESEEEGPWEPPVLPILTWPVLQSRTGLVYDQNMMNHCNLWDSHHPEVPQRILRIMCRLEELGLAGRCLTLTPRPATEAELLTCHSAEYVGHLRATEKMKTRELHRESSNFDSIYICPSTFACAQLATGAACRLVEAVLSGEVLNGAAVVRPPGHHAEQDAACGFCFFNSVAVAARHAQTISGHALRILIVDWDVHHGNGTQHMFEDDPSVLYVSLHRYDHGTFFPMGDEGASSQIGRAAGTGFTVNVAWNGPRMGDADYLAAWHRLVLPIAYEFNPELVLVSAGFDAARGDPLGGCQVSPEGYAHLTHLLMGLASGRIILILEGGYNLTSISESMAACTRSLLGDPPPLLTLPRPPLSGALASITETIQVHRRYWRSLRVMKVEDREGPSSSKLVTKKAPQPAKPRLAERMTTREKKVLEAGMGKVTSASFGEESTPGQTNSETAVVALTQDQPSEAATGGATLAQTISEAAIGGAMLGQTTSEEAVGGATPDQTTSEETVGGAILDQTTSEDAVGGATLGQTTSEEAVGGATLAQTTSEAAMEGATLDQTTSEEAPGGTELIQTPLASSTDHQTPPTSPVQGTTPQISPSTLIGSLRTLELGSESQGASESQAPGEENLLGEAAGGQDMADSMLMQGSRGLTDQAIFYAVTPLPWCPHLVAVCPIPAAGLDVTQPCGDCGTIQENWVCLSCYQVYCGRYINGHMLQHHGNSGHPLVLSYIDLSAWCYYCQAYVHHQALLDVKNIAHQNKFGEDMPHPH

Jurkat [4] = assay: Cytotoxicity against human Jurkat cells assessed as reduction in cell viability measured after 72 hrs by MTT assay; format: functional, cell-based
MCF7 = assay: Cytotoxicity against human MCF7 cells assessed as reduction in cell viability measured after 72 hrs by MTT assay; format: functional, cell-based; settings: MCF7, 72 h
Histone deacetylase 1 = Histone deacetylase 1 (Homo sapiens, UniProt Q13547); assay: Inhibition of recombinant human full-length C-terminal FLAG/His-tagged HDAC1 (1 to 482 residues) expressed in baculovirus infected Sf9 insect cells using RHKK(Ac)AMC as substrate preincubated for 5 to 10 mins followed by substrate addition and measured after 2 hrs by fluorescence assay
HCT-116 = assay: Cytotoxicity against human HCT-116 cells assessed as reduction in cell viability measured after 72 hrs by MTT assay; format: functional, cell-based; settings: HCT-116, 72 h
Jurkat [5] = assay: Induction of apoptosis in human Jurkat cells assessed as early apoptotic cells at 0.5 times IC50 measured after 48 hrs by Annexin V-FITC/7AAD staining based flow cytometry (reference value: 6.05%); format: functional
[6] = biological target: T1, Histone deacetylase (Homo sapiens); assay: Inhibition of HDAC in human Jurkat cells assessed as increase in gammaH2AX expression at IC50 measured after 48 hrs by Western blot analysis; format: cell-based
NAMALVA [7] = assay: Effect on phosphotyrosine expression in human NAMALVA cells at IC50 measured after 48 hrs by Western blot analysis; format: functional, cell-based
NAMALVA [8] = assay: Induction of apoptosis in human NAMALVA cells assessed as viable cells at 0.5 times IC50 measured after 48 hrs by Annexin V-FITC/7AAD staining based flow cytometry (reference value: 90.4%); format: functional
[9] = Cytotoxicity against human HS5 cells assessed as reduction in cell viability measured after 72 hrs by MTT assay; format: ADME, cell-based; settings: HS5, 72 h
Jurkat [10] = assay: Cytotoxicity against human Jurkat cells assessed as reduction in cell viability MTT assay; format: functional, cell-based; settings: time 24-72 hrs, TDE = time-dependent effect
Summary of the method: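 Jurkat cells (2 × 10^4/well) in RPMI with 10% FBS and 1% penicillin–streptomycin, exposed 24, 48 and 72 h to compound (0.0032–50 μM); 1% DMSO as negative control. MTT at 0.5 mg/mL final for 3 h, formazan dissolved in 0.1 N HCl/isopropanol. IC50 with 95% confidence intervals from sigmoidal nonlinear regression; mean ± SEM.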

NAMALVA [11] = assay: Induction of apoptosis in human NAMALVA cells assessed as necrotic cells at 0.5 times IC50 measured after 48 hrs by Annexin V-FITC/7AAD staining based flow cytometry (reference value: 1.05%); format: functional
Jurkat [12] = assay: Cytotoxicity against human Jurkat cells assessed as reduction in cell viability measured after 24 hrs MTT assay; format: functional, cell-based
[13] = biological target: T3, Protein deacetylase HDAC6 (Homo sapiens) (UniProt Q9UBN7); assay: Inhibition of HDAC6 in human Jurkat cells assessed as increase in acetylated alpha-tubulin expression at IC50 measured after 48 hrs by Western blot analysis; format: cell-based
T3 sequence (whole entry): T2 sequence (Q9UBN7 whole entry)

[14] = biological target: T3, Protein deacetylase HDAC6 (Homo sapiens); assay: Inhibition of HDAC6 in human NAMALVA cells assessed as increase in acetylated alpha-tubulin expression at IC50 measured after 48 hrs by Western blot analysis; format: cell-based
Jurkat [15] = assay: Induction of apoptosis in human Jurkat cells assessed as viable cells at 0.5 times IC50 measured after 48 hrs by Annexin V-FITC/7AAD staining based flow cytometry (reference value: 85.2%); format: functional
Jurkat [16] = assay: Induction of apoptosis in human Jurkat cells assessed as necrotic cells at 0.5 times IC50 measured after 48 hrs by Annexin V-FITC/7AAD staining based flow cytometry (reference value: 0.23%); format: functional
Jurkat [17] = assay: Cytotoxicity against human Jurkat cells assessed as reduction in cell proliferation at IC50 measured after 48 hrs by Ki-67 staining based fluorescence assay; format: functional
Summary of the method: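 Ki-67 stained per kit instructions; mean fluorescence intensity by flow cytometry, normalized to untreated cells; at least three independent experiments, ANOVA with Bonferroni post-test.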

[18] = biological target: T1, Histone deacetylase (Homo sapiens); assay: Inhibition of HDAC in human NAMALVA cells assessed as increase in gammaH2AX expression at IC50 measured after 48 hrs by Western blot analysis; format: cell-based
NAMALVA [19] = assay: Induction of apoptosis in human NAMALVA cells assessed as late apoptotic cells at 0.5 times IC50 measured after 48 hrs by Annexin V-FITC/7AAD staining based flow cytometry (reference value: 3.52%); format: functional
NAMALVA [20] = assay: Effect on phosphoserine expression in human NAMALVA cells at IC50 measured after 48 hrs by Western blot analysis; format: functional, cell-based
Jurkat [21] = assay: Effect on phosphotyrosine expression in human Jurkat cells at IC50 measured after 48 hrs by Western blot analysis; format: functional, cell-based
Jurkat [22] = assay: Effect on phosphoserine expression in human Jurkat cells at IC50 measured after 48 hrs by Western blot analysis; format: functional, cell-based
Jurkat [23] = assay: Induction of apoptosis in human Jurkat cells assessed as late apoptotic cells at 0.5 times IC50 measured after 48 hrs by Annexin V-FITC/7AAD staining based flow cytometry (reference value: 6.77%); format: functional
Jurkat [24] = assay: Cytotoxicity against human Jurkat cells assessed as reduction in cell viability measured after 48 hrs MTT assay; format: functional, cell-based
NAMALVA [25] = assay: Induction of apoptosis in human NAMALVA cells assessed as early apoptotic cells at 0.5 times IC50 measured after 48 hrs by Annexin V-FITC/7AAD staining based flow cytometry (reference value: 5.07%); format: functional
[26] = Selectivity ratio of IC50 for human HCT-116 cells to IC50 for human Jurkat cells; format: functional
[27] = Selectivity index, ratio of IC50 for human HS5 cells to IC50 for human NAMALVA cells
[28] = Selectivity index, ratio of IC50 for human HS5 cells to IC50 for human Jurkat cells
[29] = Selectivity ratio of IC50 for human HCT-116 cells to IC50 for human NAMALVA cells; format: functional

Histone deacetylase 1, sequence (Q13547 whole entry, the tested form may be a part): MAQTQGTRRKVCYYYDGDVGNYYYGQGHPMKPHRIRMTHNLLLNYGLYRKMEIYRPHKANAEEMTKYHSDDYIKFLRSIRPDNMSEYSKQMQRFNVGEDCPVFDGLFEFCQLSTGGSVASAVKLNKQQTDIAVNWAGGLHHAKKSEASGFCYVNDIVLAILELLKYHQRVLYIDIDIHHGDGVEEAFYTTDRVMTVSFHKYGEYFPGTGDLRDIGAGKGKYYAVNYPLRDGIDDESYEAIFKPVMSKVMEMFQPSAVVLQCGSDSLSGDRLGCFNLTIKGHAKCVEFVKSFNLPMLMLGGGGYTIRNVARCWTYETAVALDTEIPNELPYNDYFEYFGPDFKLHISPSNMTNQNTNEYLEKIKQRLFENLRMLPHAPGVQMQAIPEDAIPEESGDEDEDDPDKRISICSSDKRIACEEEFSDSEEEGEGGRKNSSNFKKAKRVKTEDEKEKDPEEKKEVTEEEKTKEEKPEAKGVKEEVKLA

O=C(Nc1ccc(Cl)cc1)Nc1ccc(C(=O)NO)cc1
inhibition [1]: 92%
IC50 (NAMALVA [2]): 870 nM
Ratio IC50 (Homo sapiens): 64
IC50 [3]: 20.7 nM
IC50 (Jurkat [4]): 1060 nM
IC50 (MCF7): > 50000 nM
IC50 (Histone deacetylase 1): 1320 nM
IC50 (HCT-116): > 50000 nM

O=C(/C=C/c1ccc(NC(=O)Nc2ccc(Cl)cc2)cc1)NO
Activity (Jurkat [5]): 7.92%
inhibition [6]: Active
inhibition (NAMALVA [7]): inactive
inhibition [1]: 93%
Activity (NAMALVA [8]): 72.5%
IC50 [9]: 1700 nM
Activity (Jurkat [10]): Tde
Activity (NAMALVA [11]): 0.68%
IC50 (Jurkat [12]): 2600 nM
inhibition [13]: Active
IC50 (NAMALVA [2]): 200 nM
inhibition [14]: Active
Activity (Jurkat [15]): 88.4%
Activity (Jurkat [16]): 0.28%
Activity (Jurkat [17]): Active
inhibition [18]: Active
IC50 [3]: 8.1 nM
Activity (NAMALVA [19]): 8.85%
inhibition (NAMALVA [20]): inactive
inhibition (Jurkat [21]): inactive
IC50 (Jurkat [4]): 40 nM
inhibition (Jurkat [22]): inactive
Activity (Jurkat [23]): 4.28%
IC50 (Jurkat [24]): 600 nM
IC50 (MCF7): > 50000 nM
Activity (NAMALVA [25]): 17.9%
IC50 (HCT-116): 29900 nM

O=C(/C=C/c1ccc(NC(=O)Nc2ccc([N+](=O)[O-])cc2)cc1)NO
Activity (Jurkat [5]): 5.74%
inhibition [6]: Active
inhibition (NAMALVA [7]): inactive
Activity (NAMALVA [8]): 82.8%
IC50 [9]: 3000 nM
Activity (Jurkat [10]): Tde
Activity (NAMALVA [11]): 1.2%
IC50 (Jurkat [12]): 2700 nM
inhibition [13]: Active
IC50 (NAMALVA [2]): 580 nM
inhibition [14]: Active
Activity (Jurkat [15]): 87.1%
Activity (Jurkat [16]): 0.18%
Activity (Jurkat [17]): Active
inhibition [18]: Active
Ratio IC50 [26]: 140
Activity (NAMALVA [19]): 5.89%
inhibition (NAMALVA [20]): inactive
inhibition (Jurkat [21]): inactive
IC50 (Jurkat [4]): 90 nM
inhibition (Jurkat [22]): inactive
Activity (Jurkat [23]): 7.03%
Ratio IC50 [27]: 5
IC50 (Jurkat [24]): 700 nM
IC50 (MCF7): > 50000 nM
Ratio IC50 [28]: 33
Activity (NAMALVA [25]): 10.1%
IC50 (HCT-116): 12600 nM
Ratio IC50 [29]: 22

O=C(CCc1ccc(NC(=O)Nc2ccc(Cl)cc2)cc1)NO
inhibition [1]: 98%
IC50 (NAMALVA [2]): 370 nM
Ratio IC50 (Homo sapiens): 9
IC50 [3]: 105 nM
IC50 (Jurkat [4]): 410 nM
IC50 (MCF7): > 50000 nM
IC50 (Histone deacetylase 1): 941 nM
IC50 (HCT-116): 17900 nM

— ChEMBL document CHEMBL4706706, “Structure-activity relationship and mechanistic studies for a series of cinnamyl hydroxamate histone deacetylase inhibitors” (Bioorg Med Chem, 2021)
